Assay results: ChEMBL document CHEMBL1800057, “Discovery of dual inducible/neuronal nitric oxide synthase (iNOS/nNOS) inhibitor development candidate 4-((2-cyclobutyl-1H-imidazo[4,5-b]pyrazin-1-yl)methyl)-7,8-difluoroquinolin-2(1H)-one (KD7332) part 2: identification of a novel, potent, and selective series of benzimidazole-quinolinone …” (J Med Chem, 2010)

Legend:
[1] = organism: Homo sapiens; experiment: Ratio of IC50 for human eNOS to EC50 for human iNOS
[2] = molecular target: T1, Nitric oxide synthase 1 (Homo sapiens, UniProt P29475); experiment: Inhibition of human nNOS expressed in HEK293 cells assessed as inhibition ionomycin induced nitric oxide production at 10 uM incubated for 24 hrs measured after 18 hrs of ionomycin challenge using 2,3-diaminonaphthalene by fluorescence assay; format: cell-based
[3] = organism: Homo sapiens; experiment: Ratio of IC50 for human nNOS to EC50 for human iNOS
[4] = molecular target: T2, Nitric oxide synthase 3 (Homo sapiens, UniProt P29474); experiment: Inhibition of human eNOS expressed in HEK293 cells assessed as inhibition A23187 induced nitric oxide production incubated for 24 hrs measured after 18 hrs of […] challenge using 2,3-diaminonaphthalene by fluorescence assay; format: cell-based
T2 sequence (P29474 whole entry): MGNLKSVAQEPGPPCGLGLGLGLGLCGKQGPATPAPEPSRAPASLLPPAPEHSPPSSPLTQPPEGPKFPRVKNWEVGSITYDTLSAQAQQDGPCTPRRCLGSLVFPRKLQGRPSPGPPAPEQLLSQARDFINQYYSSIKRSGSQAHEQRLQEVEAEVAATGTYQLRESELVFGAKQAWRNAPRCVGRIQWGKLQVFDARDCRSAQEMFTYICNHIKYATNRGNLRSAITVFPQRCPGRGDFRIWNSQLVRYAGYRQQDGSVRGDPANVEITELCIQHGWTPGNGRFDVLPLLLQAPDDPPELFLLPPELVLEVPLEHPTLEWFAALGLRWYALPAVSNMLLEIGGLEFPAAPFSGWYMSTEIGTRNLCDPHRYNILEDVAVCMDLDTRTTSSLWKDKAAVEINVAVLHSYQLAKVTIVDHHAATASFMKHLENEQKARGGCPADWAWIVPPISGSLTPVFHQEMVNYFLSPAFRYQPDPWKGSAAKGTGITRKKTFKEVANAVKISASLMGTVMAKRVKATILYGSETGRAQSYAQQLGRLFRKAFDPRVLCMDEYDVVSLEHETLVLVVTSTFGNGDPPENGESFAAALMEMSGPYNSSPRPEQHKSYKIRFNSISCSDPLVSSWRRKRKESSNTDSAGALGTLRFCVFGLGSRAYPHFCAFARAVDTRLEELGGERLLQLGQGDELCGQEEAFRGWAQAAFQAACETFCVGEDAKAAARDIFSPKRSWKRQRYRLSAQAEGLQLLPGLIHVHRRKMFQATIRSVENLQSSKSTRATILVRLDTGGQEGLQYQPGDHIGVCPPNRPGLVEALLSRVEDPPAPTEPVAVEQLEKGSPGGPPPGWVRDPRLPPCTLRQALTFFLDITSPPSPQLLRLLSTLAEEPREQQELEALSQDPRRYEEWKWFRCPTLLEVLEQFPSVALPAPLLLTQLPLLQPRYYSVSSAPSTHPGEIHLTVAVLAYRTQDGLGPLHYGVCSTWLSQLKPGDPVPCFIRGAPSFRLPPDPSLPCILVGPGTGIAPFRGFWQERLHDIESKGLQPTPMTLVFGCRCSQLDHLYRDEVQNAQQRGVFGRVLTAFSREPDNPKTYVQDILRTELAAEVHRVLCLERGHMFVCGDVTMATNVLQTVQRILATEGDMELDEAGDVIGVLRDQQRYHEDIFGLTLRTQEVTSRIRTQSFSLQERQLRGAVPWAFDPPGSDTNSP
How it was run: (§1)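 HEK293 cells transfected for 4 h at 37 °C with human nNOS (10 μg) or human eNOS (15 μg) plasmid (Fugene 6, 3:1). Cells replated at 5e5 cells/mL and dosed with compound at once; SEITU (100 μM final) as positive control. After 24 h, cells activated with A23187 (83 nM final) for eNOS or ionomycin (30 μM final) for nNOS. NO read 18 h later as nitrite-DAN fluorescence.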

[5] = molecular target: T3, Nitric oxide synthase 3 (Homo sapiens) (UniProt P29474); experiment: Inhibition of human eNOS expressed in HEK293 cells assessed as inhibition A23187 induced nitric oxide production at 100 uM incubated for 24 hrs measured after 18 hrs of […] challenge using 2,3-diaminonaphthalene by fluorescence assay; format: cell-based
T3 sequence (whole entry): T2 sequence (P29474 whole entry)

[6] = system: Liver; experiment: Half life in mouse liver microsomes assessed as formation of oxidation product and glucuronide conjugate; format: ADME, Microsome
How it was run: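 Mouse liver microsomes run under combined phase I oxidation and phase II glucuronide conjugation; half-life reported in minutes.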

[7] = molecular target: T1, Nitric oxide synthase 1; experiment: Inhibition of human nNOS expressed in HEK293 cells assessed as inhibition ionomycin induced nitric oxide production incubated for 24 hrs measured after 18 hrs of ionomycin challenge using 2,3-diaminonaphthalene by fluorescence assay; format: cell-based; how it was run: as §1
[8] = molecular target: Nitric oxide synthase, inducible (Homo sapiens, UniProt P35228); experiment: Inhibition of human iNOS expressed in HEK293 cells assessed as inhibition of nitric oxide production after 18 hrs using 2,3-diaminonaphthalene by fluorescence assay; format: cell-based
How it was run: (§2)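 HEK293 cells grown to ~70% confluence in DMEM/10% FBS with pen/strep, transiently transfected with 10 μg human or murine iNOS plasmid plus Fugene 6 for 4 h at 37 °C, 10% CO2. Cells replated at 5e5 cells/mL and dosed with compound at once; 1400W (100 μM final) as positive control. After 18 h, DAN (10 μg/mL final) in HCl (0.1 N final) added for 20 min at room temperature. Fluorescence read after NaOH (0.12 N final).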

[9] = molecular target: T4, Nitric oxide synthase, inducible (Mus musculus, UniProt P29477); experiment: Inhibition of mouse iNOS expressed in HEK293 cells assessed as inhibition of nitric oxide production after 18 hrs using 2,3-diaminonaphthalene by fluorescence assay; format: cell-based; how it was run: as §2
T4 sequence (P29477 whole entry): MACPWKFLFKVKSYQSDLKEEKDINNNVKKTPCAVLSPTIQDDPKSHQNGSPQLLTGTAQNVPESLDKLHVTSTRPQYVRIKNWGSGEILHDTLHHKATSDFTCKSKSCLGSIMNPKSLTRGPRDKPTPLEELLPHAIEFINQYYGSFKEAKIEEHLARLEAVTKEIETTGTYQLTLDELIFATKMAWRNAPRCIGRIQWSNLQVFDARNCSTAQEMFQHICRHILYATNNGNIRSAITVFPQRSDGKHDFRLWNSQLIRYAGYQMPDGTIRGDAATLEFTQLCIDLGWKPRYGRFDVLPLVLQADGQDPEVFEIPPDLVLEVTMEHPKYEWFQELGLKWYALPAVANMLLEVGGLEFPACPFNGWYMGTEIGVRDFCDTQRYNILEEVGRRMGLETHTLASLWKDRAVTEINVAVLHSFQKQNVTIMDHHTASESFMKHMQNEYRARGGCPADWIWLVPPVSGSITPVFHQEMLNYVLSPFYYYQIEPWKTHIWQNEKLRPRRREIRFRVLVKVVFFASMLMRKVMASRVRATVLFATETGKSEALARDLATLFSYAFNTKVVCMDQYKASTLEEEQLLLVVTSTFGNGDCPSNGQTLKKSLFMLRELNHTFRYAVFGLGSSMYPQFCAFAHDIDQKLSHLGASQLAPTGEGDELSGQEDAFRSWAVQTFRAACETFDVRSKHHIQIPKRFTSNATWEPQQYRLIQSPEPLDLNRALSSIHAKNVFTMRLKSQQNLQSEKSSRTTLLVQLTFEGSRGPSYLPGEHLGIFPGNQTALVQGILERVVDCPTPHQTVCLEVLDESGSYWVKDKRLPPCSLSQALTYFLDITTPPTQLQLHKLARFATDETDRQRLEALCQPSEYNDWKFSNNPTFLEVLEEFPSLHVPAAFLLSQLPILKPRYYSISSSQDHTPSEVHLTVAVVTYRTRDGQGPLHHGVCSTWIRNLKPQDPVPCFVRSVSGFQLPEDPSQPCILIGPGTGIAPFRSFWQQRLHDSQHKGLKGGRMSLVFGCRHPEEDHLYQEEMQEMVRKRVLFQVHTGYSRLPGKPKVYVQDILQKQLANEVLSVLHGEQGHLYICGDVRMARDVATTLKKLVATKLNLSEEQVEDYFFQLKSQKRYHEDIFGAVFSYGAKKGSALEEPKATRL

[10] = Cmax in mouse at 3 mg/kg, iv and 10 mg/kg, po; format: ADME, organism-based; settings: in vivo
[11] = system: Mus musculus; experiment: Inhibition of LPS-induced iNOS activation in BALB/c mouse assessed as plasma nitrate levels administered via oral gavage before LPS challenge measured after 6 to 8 hrs using 2,3-diaminonaphthalene by fluorescence assay; format: functional
How it was run: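 Male BALB/c mice dosed by oral gavage (90% PEG/5% Tween 80/5% PVP + 0.5% w/v CMC) immediately before LPS (10 mg/kg ip in 0.9% NaCl). Mice killed at 6 h. EDTA plasma analysed for nitrate and drug levels; nitrite measured by DAN fluorescence.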

[12] = AUC in mouse at 3 mg/kg, iv and 10 mg/kg, po; format: ADME, organism-based; settings: plasma
[13] = Half life in mouse at 10 mg/kg, po; format: ADME, organism-based; set-up: dose 10 mg/kg, route oral; settings: in vivo

T1 sequence (P29475 whole entry): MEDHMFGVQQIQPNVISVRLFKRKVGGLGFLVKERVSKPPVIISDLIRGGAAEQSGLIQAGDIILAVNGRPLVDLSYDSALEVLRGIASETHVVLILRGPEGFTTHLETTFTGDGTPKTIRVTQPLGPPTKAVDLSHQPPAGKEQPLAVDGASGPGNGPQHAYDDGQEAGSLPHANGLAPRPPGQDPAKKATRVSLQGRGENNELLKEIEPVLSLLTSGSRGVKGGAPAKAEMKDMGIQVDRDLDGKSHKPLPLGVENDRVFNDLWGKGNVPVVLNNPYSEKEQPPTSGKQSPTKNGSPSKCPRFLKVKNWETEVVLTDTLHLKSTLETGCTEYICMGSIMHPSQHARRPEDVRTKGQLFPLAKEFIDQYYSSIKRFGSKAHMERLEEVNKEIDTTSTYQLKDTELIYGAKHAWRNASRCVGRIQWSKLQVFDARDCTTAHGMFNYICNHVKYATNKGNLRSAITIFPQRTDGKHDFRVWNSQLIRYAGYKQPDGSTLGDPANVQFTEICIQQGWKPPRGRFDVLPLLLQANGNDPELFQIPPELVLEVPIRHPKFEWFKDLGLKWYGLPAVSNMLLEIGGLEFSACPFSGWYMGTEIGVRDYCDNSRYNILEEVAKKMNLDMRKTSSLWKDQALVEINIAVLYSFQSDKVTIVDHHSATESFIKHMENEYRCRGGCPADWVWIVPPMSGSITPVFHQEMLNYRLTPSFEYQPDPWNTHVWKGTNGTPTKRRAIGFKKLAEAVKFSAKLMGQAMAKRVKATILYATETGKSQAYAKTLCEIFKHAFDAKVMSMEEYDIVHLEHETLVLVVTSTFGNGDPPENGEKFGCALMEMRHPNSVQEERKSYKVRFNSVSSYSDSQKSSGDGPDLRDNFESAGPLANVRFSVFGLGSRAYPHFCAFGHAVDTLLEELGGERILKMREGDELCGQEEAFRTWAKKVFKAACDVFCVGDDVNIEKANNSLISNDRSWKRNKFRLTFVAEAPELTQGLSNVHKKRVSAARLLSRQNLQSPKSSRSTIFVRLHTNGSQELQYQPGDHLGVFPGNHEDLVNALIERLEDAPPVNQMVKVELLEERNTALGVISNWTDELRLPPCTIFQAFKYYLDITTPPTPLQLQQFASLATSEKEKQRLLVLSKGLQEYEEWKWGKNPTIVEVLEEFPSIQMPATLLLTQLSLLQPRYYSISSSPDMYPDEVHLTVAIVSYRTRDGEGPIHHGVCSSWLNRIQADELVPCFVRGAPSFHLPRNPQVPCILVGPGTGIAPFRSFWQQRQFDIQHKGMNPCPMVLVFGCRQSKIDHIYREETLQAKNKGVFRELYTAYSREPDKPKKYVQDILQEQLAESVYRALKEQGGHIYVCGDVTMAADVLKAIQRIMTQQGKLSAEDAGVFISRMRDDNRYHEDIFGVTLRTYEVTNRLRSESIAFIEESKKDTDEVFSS
Sequence of Nitric oxide synthase, inducible (Homo sapiens, UniProt P35228) (P35228 whole entry): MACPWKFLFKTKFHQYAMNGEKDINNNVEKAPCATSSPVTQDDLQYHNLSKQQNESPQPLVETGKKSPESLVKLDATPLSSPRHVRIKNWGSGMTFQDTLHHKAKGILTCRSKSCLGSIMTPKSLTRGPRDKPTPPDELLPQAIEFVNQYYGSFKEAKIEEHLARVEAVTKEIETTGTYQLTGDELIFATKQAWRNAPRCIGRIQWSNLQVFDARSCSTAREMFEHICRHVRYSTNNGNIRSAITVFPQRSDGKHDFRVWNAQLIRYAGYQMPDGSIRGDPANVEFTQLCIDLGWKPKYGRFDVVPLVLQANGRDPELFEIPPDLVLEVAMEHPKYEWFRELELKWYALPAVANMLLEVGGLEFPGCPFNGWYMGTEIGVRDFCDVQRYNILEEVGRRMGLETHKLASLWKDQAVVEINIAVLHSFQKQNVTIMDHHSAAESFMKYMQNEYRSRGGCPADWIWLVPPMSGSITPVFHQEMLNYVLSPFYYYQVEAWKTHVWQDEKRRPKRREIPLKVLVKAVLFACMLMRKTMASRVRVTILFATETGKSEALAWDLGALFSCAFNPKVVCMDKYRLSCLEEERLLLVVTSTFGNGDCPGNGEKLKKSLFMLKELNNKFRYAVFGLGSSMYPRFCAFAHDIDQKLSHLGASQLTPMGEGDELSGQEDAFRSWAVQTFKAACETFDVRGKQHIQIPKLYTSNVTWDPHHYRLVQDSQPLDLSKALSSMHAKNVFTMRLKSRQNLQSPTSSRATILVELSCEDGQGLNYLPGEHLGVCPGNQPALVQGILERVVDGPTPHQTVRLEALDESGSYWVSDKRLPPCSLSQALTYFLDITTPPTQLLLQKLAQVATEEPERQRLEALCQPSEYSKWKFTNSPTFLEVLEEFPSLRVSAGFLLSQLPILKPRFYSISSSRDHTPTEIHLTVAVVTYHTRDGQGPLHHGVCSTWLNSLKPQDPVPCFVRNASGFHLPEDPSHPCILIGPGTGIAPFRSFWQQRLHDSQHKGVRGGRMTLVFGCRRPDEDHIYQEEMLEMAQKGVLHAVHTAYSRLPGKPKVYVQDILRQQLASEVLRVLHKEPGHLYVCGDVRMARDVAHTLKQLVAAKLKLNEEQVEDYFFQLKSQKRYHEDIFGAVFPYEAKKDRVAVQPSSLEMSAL

Row | Compound | Ratio EC50 [1] | inhibition [2] [%] | Ratio EC50 [3] | EC50 [4] [µM] | inhibition [5] [%] | t1/2 [6] [h] | EC50 [7] [µM] | EC50 [8] [µM] | EC50 [9] [µM] | Cmax [10] [µg/mL] | ED50 [11] [mg/kg] | AUC [12] [µg·h/mL] | half-life [13] [h]
1 | O=c1cc(Cn2c(-c3cccnc3)nc3ccccc32)c2ccc(F)c(F)c2[nH]1 | > 11 | < 50 | > 1 | > 100 | < 50 | > 2 | > 10 | 9.3 | – | – | – | – | –
2 | O=c1cc(Cn2c(C3CCC3)nc3ccccc32)c2ccc(F)c(F)c2[nH]1 | 23 | – | 1.2 | 5.9 | – | > 2 | 0.32 | 0.26 | 2.1 | 5.7 | 4 | 10 | 1.4
3 | Cc1ccncc1-c1nc2ccccc2n1Cc1cc(=O)[nH]c2c(F)c(F)ccc12 | > 8 | < 50 | > 1 | > 100 | < 50 | > 2 | > 10 | 12 | – | – | – | – | –
4 | Cn1cncc1-c1nc2ccccc2n1Cc1cc(=O)[nH]c2c(F)c(F)ccc12 | 1 | < 50 | 5.3 | 5.8 | – | > 2 | > 10 | 5.9 | – | – | – | – | –
5 | O=c1cc(Cn2c(-c3ccccn3)nc3ccccc32)c2ccc(F)c(F)c2[nH]1 | > 6 | < 50 | > 0.5 | > 100 | < 50 | 1.1 | > 10 | 18 | – | – | – | – | –
6 | O=c1cc(Cn2c(CC3CCCC3)nc3ccccc32)c2ccc(F)c(F)c2[nH]1 | > 56 | < 50 | > 6 | > 100 | < 50 | > 2 | > 10 | 1.77 | – | – | – | – | –
7 | O=c1cc(Cn2c(C3CCC3)nc3c(C(F)(F)F)ccnc32)c2ccc(F)c(F)c2[nH]1 | > 670 | – | 13 | > 100 | < 50 | 1.43 | 2 | 0.15 | – | – | – | – | –
8 | O=c1cc(Cn2c(-c3cncs3)nc3ccccc32)c2ccc(F)c(F)c2[nH]1 | > 12 | < 50 | > 12 | > 100 | < 50 | 0.717 | > 10 | 8.6 | – | – | – | – | –
9 | O=c1cc(Cn2c(C3CCC3)nc3cccnc32)c2ccc(F)c(F)c2[nH]1 | > 560 | – | 7.2 | > 100 | < 50 | 0.833 | 1.3 | 0.18 | – | – | – | – | –
10 | CCc1nc2ccccc2n1Cc1cc(=O)[nH]c2c(F)c(F)ccc12 | 0.4 | < 50 | > 2 | 1.6 | – | > 2 | > 10 | 4.3 | – | – | – | – | –
